Screening data as filed in PubChem BioAssay.
Most compounds without a hit are left out; they make up all but 1.5% or so of the library.
Platelet DG rel: modulates dense granule release in human platelets. AID 1663. human platelet-rich plasma, SFLLRN dense granule ATP release, luminescence. actives 0.22% (n = 300,000). inhibition, %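 (compounds screened at 7.5 µM in platelet-rich plasma)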;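 active = mean replicate score, as percent of positive control, at or above 50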
PPC-1+TRAIL kill: PPC-1 cancer cell killing with TRAIL present; cell killing (% activity), % at 4 µM or 5 µM; actives 0.41% (n = 220,000); PPC-1 cells + TRAIL, ATPLite viability luminescence;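 active = cell killing above 50% in the first pass at 4 µM, then a duplicate retest at 5 µM averaging 50% or more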;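 note: plate controls were cells with TRAIL plus DMSO for no effect and medium-only wells lacking cells for full effect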
TAG inh: triacylglycerol accumulation inhibition; H9c2 cells, Nile Red lipid (TAG) fluorescence; cells loaded with 200 µM oleic acid; AID 651582; actives 0.66% (n = 230,000); inhibition, % at 12.5 µM;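 active = pattern-corrected inhibition of lipid staining of at least 50% with the nuclear-stain viability signal not falling by more than 50%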;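 note: 0% = DMSO wells and 100% = triacsin C control wells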
Lipid droplet: hepatic lipid droplet formation modulation. AML12 mouse hepatocytes, oleate lipid droplets, BODIPY imaging. inhibition, % at 6.5 µM. actives 0.4% (n = 240,000);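 active = lipid droplet intensity inhibited by at least 50%, with more than 500 cells counted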
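Material: mouse AML12 hepatocyte cell line, fixed after treatment; Timing: compound with oleate, overnight; Technique: high-content imaging of BODIPY-stained droplets and DAPI nuclei; Probe or stimulus: oleate, 100 µM final; Dosing: compound at 6.5 µM only.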
STAT1 inh: inhibitors of IFN-gamma induced STAT1 signaling; NIH 3T3 STAT1-luciferase reporter, luminescence; inhibition, % at 5.5 µM; actives 0.35% (n = 200,000);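 active = inhibition above a set limit, the mean inhibition across all tested compounds plus 3 SD, cut at about 34% in these data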;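 note: 0% = IFN-gamma with DMSO and 100% = IFN-gamma with 300 µM nifuroxazide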
STAT3 inh: inhibitors of IL-6 induced STAT3 signaling. inhibition, % at 5.5 µM. actives 0.89% (n = 190,000). AID 862. U3A cells, IL-6 STAT3-luciferase reporter, luminescence; host cell line lacks STAT1;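 active = inhibition above the mean inhibition across all screened compounds plus 3 SD, cut at about 44% in these data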;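 note: 0% = DMSO only wells and 100% = 100 µM nifuroxazide control wells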
H9c2 TAG conf: confirmation of triacylglycerol accumulation inhibitors; shares compounds with TAG inh; H9c2 lipid accumulation, Nile Red fluorescence; cells loaded with 200 µM oleic acid; inhibition, % at 12.5 µM; actives 71% (n = 990); AID 651629;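 active = mean inhibition across replicates of 40% or more; inactive = mean inhibition below 40%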;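 note: plate controls were DMSO only wells for no effect and Triacsin C treated wells for full effect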
Starred values were filed as active, the others as inactive; / = no result given.

SMILES	Platelet DG rel	PPC-1+TRAIL kill	TAG inh	Lipid droplet	STAT1 inh	STAT3 inh	H9c2 TAG conf
COc1ccc(-c2coc3cc(O)ccc3c2=O)cc1	0.7	/	-18.7	/	/	/	/
O=C(c1cccc(OCc2ccccc2)c1)N1CCOCC1	41.4	3.8	8.8	2.7	-7.9	2.5	/
CC(C)(C)c1ccc(/C=N/NC(=O)Cc2c[nH]c3ccccc23)cc1	4.4	13.0	57.8*	16.9	-6.4	-6.9	42.2*
CC(C)c1cccc(C(C)C)c1OC(=O)[C@H]1OC(c2ccc(Br)cc2)=C[C@@H]1c1ccc(Br)cc1	/	/	59.0*	/	/	/	22.7
CCOC(=O)[C@H]1[C@H]2COc3ccc(Cl)cc3[C@@H]2N2C(=O)c3cc(Cl)ccc3NC(=O)[C@@]12C	/	/	50.5*	/	/	/	53.2*
CCO[C@@H]1OC(C(=O)N2CCN(Cc3ccc4c(c3)OCO4)CC2)=C[C@H](C)[C@H]1CCCO	3.2	12.5	53.0*	-1.7	0.0	/	-5.0
O=C(Nc1ccc(Cl)cc1)C1Cc2c(-c3ccccc3Oc3ccccc3)ccnc2O1 (stereo unspecified)	/	/	-10.5	/	/	/	/
COc1ccccc1NC(=O)Nc1nc(C(N)C2CCCCC2)cs1 (stereo unspecified)	/	/	51.9*	/	/	/	33.1
CCc1nnc(NC(=O)c2cc3c(s2)CCCCC3)s1	-6.7	/	50.0*	/	-21.9	13.2	12.0
Cc1ccc(F)cc1C(=O)N1CCOCC1c1cc(C(=O)Nc2ccccc2)no1 (stereo unspecified)	/	/	4.7	/	/	/	/
O=C(COC(=O)c1ccncc1)Nc1cccc2ccccc12	/	/	1.2	/	/	/	/
NC(Cc1ccc(C(F)(F)F)cc1)c1csc(NC(=O)Nc2ccccc2Oc2ccccc2)n1 (stereo unspecified)	/	/	127.6	/	/	/	/
CCOc1ccc2nc(NC(=O)C3CCCN(S(=O)(=O)c4c(C)noc4C)C3)sc2c1 (stereo unspecified)	/	-3.5	56.8*	47.8	/	/	74.8*
O=C(Cc1ccccc1)Nc1nc(-c2cccs2)cs1	-0.5	13.0	62.3*	/	-3.0	10.4	32.5
CCCNC(=O)c1cc(C2CCCN(S(=O)(=O)c3cccs3)C2)on1 (stereo unspecified)	/	/	-39.5	/	/	/	/
CC1(c2ccccc2)O[C@@H]2C[C@H]3[C@@H]4CCC5=CC(=O)C=C[C@]5(C)[C@@]4(F)[C@@H](O)C[C@]3(C)[C@]2(C(=O)CO)O1 (stereo partly specified)	-2.6	7.8	53.3*	6.9	/	/	55.4*
COc1cc(-c2cnc3c(NC=O)cc(-c4cccc(NC(C)=O)c4)cn23)cc(OC)c1OC	/	/	73.0*	/	/	/	96.0*
Cc1cc(C)nc(Nc2nc(C(N)CCc3ccccc3)cs2)n1 (stereo unspecified)	/	/	5.1	/	/	/	/
COc1ccc(CCNC(=O)c2cccc(S(=O)(=O)N3CCCC3)c2)cc1OC	/	/	5.5	/	/	/	/
O=C(NCc1cc(Cl)cc(Cl)c1)c1csc([C@@H]2O[C@H](CO)[C@H](O)[C@H](O)[C@H]2O)n1	/	/	0.4	/	/	/	/
O=C(Nc1cc(Cl)ccc1O)C1CCCO1 (stereo unspecified)	-10.0	-2.5	-31.2	1.3	-0.4	8.0	/
CN1CCN(c2nc3cc(N4CCOCC4)ccc3s2)CC1	/	/	23.6	/	/	/	/
O=C(CC1C[C@H](C(=O)N2CCCCC2)[C@@]2(CCc3ccccc3)c3[nH]c4ccccc4c3CCN2C1=O)NCc1cccc(C(F)(F)F)c1 (stereo partly specified)	/	/	91.0*	/	/	/	88.0*
COCCn1c(SCC(=O)Nc2c(C)n(C)n(-c3ccccc3)c2=O)nnc1-c1ccncc1	/	/	-5.1	/	/	/	/
COc1ccc(C)cc1Nc1nc(N)c2ccccc2n1	7.4	/	/	16.2	/	/	/
SMILES	Platelet DG rel	PPC-1+TRAIL kill	TAG inh	Lipid droplet	STAT1 inh	STAT3 inh	H9c2 TAG conf
COc1ccc(OC)c(Nc2nc(-c3sc(NC(=O)CC(C)C)nc3C)cs2)c1	5.2	4.3	58.2*	/	2.6	18.1	65.5*
O=C(C[C@@H]1C[C@@H]2c3cc(NS(=O)(=O)c4ccc(F)cc4)ccc3O[C@@H]2[C@@H](CO)O1)NC1CCCCC1	/	/	7.6	/	/	/	/
CC1CN(S(=O)(=O)c2ccc(C(=O)Nc3nc(-c4cc5ccccc5o4)cs3)cc2)CC(C)O1 (stereo unspecified)	2.5	-0.3	-8.3	-5.1	7.6	-0.4	/
CCCCNC(=O)Nc1ccc(C2SCCS2)cc1	8.1	19.0	57.3*	-1.4	/	/	-8.6
Nc1cc2c(cc1Br)[nH]c(=O)c1ccccc12	/	/	77.0*	/	/	/	62.3*
O=[N+]([O-])c1ccc(/C=N/Nc2ncccc2[N+](=O)[O-])s1	13.0	/	64.3*	/	/	/	33.4
COCCNC(=O)c1ccc(N2CC3CC(C2)c2cccc(=O)n2C3)c(NC(=O)c2ccccc2Cl)c1 (stereo unspecified)	/	/	0.5	/	/	/	/
O=C1COc2ccc(C(=O)CSc3nc4ccccc4c(=O)n3-c3ccc(Cl)c(Cl)c3)cc2N1	2.5	28.7	61.3*	-10.3	-1.5	2.0	65.9*
Cc1occc1C(=O)NC(C)CCc1ccccc1 (stereo unspecified)	-0.7	0.9	50.8*	/	-6.3	5.7	54.2*
COCCCNC(=O)C(=O)Nc1ccc2c(c1)N(S(=O)(=O)c1cccs1)CCC2	-1.1	/	54.1*	/	/	/	60.9*
COc1cc(-c2nnc3n2N=C(c2ccccc2)CS3)cc(OC)c1OC	-1.2	-1.3	89.6*	/	1.3	19.4	66.5*
C=CC1=CCN(S(=O)(=O)C(C)(C)C)[C@H]1CCO	/	/	9.4	/	/	/	/
